Reference: ChEMBL document CHEMBL3627666, “5-Lipoxygenase inhibitors suppress RANKL-induced osteoclast formation via NFATc1 expression” (Bioorg Med Chem, 2015)
Calls of active or inactive are those of the source. The calls are words filed in the database; no cut-off is given here.

Tests used:
[1] = target: T1, Polyunsaturated fatty acid 5-lipoxygenase (Mus musculus, UniProt P48999); assay: Inhibition of 5-LO in mouse BMMC cells assessed as formation of LTC4 after 30 mins by enzyme immunoassay
T1 sequence (P48999 whole entry): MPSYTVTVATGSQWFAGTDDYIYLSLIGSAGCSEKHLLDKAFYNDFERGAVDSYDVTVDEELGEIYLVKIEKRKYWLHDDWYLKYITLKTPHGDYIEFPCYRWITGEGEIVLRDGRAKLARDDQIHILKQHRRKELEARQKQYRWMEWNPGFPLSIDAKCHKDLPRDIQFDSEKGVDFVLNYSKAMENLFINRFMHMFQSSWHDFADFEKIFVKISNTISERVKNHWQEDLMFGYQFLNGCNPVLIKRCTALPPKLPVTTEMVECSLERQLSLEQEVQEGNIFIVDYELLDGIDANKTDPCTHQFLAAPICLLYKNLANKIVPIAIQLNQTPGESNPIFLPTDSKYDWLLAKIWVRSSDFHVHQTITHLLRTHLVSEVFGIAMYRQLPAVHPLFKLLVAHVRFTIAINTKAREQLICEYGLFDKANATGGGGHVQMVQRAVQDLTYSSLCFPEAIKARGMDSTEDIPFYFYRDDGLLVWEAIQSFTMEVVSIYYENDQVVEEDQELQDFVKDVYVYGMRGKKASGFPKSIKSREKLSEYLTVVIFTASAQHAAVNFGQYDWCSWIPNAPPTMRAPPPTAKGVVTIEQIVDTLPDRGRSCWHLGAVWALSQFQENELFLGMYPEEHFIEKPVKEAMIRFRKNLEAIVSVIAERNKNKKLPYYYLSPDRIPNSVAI

[2] = target: T2, Tumor necrosis factor ligand superfamily member 11 (Mus musculus) (UniProt O35235); conditions: BMMC, 10 uM
T2 sequence (whole entry): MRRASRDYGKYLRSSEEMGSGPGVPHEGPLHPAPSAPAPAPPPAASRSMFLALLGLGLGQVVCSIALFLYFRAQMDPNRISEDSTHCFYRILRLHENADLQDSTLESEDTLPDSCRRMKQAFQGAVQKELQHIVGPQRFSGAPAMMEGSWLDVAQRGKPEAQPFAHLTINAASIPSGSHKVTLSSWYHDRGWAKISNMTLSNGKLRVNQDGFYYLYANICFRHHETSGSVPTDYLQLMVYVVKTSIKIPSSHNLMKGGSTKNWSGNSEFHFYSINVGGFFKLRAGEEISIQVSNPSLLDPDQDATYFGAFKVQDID

Mus musculus = assay: Antiosteoclast activity in mouse assessed as reduction of LPS-induced osteoclast formation in calvarial bone at 5 mg/kg, ip administered daily with LPS challenge after first day of compound dosing measured 6 days after LPS injection; type: functional, organism-based
In short: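 Six-week-old male mice, three groups, received compound at 5 mg/kg ip daily or vehicle (corn oil/DMSO 9:1). After one day, LPS (5 mg/kg) or PBS was injected subcutaneously over the calvaria. Mice were killed 6 days post-LPS. Whole calvariae were fixed in 4% paraformaldehyde and TRAP-stained, and TRAP⁺ area was quantified by image analysis.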

[3] = Cytotoxicity against mouse BMM cells assessed as cell survival after 4 days by MTT assay; type: cell-based; conditions: bmmc, 96 h
In short: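 BMMs were kept in α-MEM with M-CSF (30 ng/mL) with or without compound (10 µM) for 4 days. MTT was added for 5 h in the dark, then 10% SDS in 0.01 M HCl was added overnight. Absorbance was read at 570 nm. Mean ± SD, three independent experiments.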

[4] = target: T2, Tumor necrosis factor ligand superfamily member 11 (Mus musculus); conditions: BMM, 10 uM
[5] = target: T2, Tumor necrosis factor ligand superfamily member 11 (Mus musculus); conditions: BMM, 10 uM; remark: listed apart in the source
[6] = target: T2, Tumor necrosis factor ligand superfamily member 11 (Mus musculus); conditions: BMM, 10 uM; remark: listed apart in the source
[7] = target: T2, Tumor necrosis factor ligand superfamily member 11 (Mus musculus); conditions: BMM, 10 uM; remark: listed apart in the source
BMMC = assay: Antiosteoclast activity in mouse BMM cells assessed as reduction of LPS-induced osteoclast formation at 10 uM after 4 days by TRAP+ staining based light microscopy; type: functional, cell-based

SMILES | IC50 [1] [µM] | inhibition [2] | Activity (Mus musculus) | Activity [3] | inhibition [4] | inhibition [5] | inhibition [6] | inhibition [7] | Activity (BMMC)
COc1ccc(Nc2nc3cc(NC(=O)CCCCOc4ccc(/C(N)=N/O)cc4)ccc3o2)cc1 | 4.9 | – | – | – | – | – | – | – | –
CCc1ccc(Nc2nc3cc(NC(=O)CCCCOc4ccc(/C(N)=N/O)cc4)ccc3o2)cc1 | 1.72 | inactive | Active | Non-toxic | Active | Active | Active | Active | Active
N/C(=N\O)c1ccc(OCCCCC(=O)Nc2ccc3oc(Nc4ccccc4)nc3c2)cc1 | 4.1 | – | – | – | – | – | – | – | –
